Data from ChEMBL document CHEMBL1122432, “Some adenine and adenosine methylene-bridged estrogens” (J Med Chem, 1983).
pIC50, pKi: −log10 of the molar value.

What was measured:
Sulfotransferase 1E1 = target: T1, Sulfotransferase 1E1 (Bos taurus, UniProt P19217); experiment: Inhibition of bovine estrogen sulfotransferase by the compound
T1 sequence (P19217 whole entry): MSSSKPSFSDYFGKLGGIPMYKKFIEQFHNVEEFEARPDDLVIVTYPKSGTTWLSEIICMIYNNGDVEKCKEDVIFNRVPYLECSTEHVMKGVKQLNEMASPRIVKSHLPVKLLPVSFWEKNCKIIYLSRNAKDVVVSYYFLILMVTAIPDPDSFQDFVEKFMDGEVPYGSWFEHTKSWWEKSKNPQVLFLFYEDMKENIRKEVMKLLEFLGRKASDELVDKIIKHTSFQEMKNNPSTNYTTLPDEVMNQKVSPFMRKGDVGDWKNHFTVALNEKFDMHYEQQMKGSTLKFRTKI
Procedure, shortened: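 Inhibitor was present at a fixed concentration in 90% aqueous Me2SO. Ki values were derived with relationships for competitive inhibitors.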

MCF7 [1] = experiment: Concentration required for 30% Inhibition of human breast cancer cell line MCF-7; NA means no inhibition at -20 concentration; type: functional, cell-based
Procedure, shortened: (§1)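 Human breast cancer cells were grown in glass vials in medium with 5% calf serum and treated in log phase. Compounds were dissolved in Me2SO and diluted in medium to a final solvent concentration of at most 0.2%. Growth was followed over 2-3 days, or 5 days where noted. IC30 and IC50 are the concentrations giving 30% and 50% growth inhibition. Values average two or more experiments.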

MCF7 [2] = experiment: Inhibition of human breast cancer cell line MCF-7; type: functional; details: for pIC50: read-out: ID50 (the source's name)
Procedure, shortened: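 MCF-7 breast cancer cells were grown in sterile glass scintillation vials in medium with 5% calf serum and treated in log phase. Compounds were dissolved in Me₂SO and diluted in medium, with final solvent ≤0.2%. Growth was measured over 2-3 days, or 5 days where footnoted. IC₃₀/IC₅₀ is the concentration inhibiting growth by 30/50% over the test period, averaged from two or more experiments.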

MCF7 [3] = experiment: Concentration required for 30% Inhibition of human breast cancer cell line MCF-7; type: functional; procedure, shortened: as §1
P388 [4] = experiment: (§2) Concentration required for 50% Inhibition of P388 murine leukemia cells; type: functional; details: Mus musculus, read-out: ID50 (the source's name)
Procedure, shortened: (§3)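 Exponentially growing P388 murine leukemia cells were kept in medium with 10% horse serum and 1 μM mercaptoethanol. They were exposed to graded drug levels, and total cell numbers were counted 24 h later. IC50 is the concentration inhibiting growth by 50% over the test period.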

MCF7 [5] = experiment: Concentration required for 50% Inhibition of human breast cancer cell line MCF-7; type: functional; details: read-out: ID50 (the source's name); procedure, shortened: as §1
P388 [6] = experiment: as §2; type: functional, Mus musculus; procedure, shortened: as §3

| Structure (SMILES) | pKi (Sulfotransferase 1E1) | ID30 (MCF7 [3]) [µM] | pIC50 (P388 [4]) | pIC50 (MCF7 [5]) | further results |
| --- | --- | --- | --- | --- | --- |
| C[C@]12CC[C@@H]3c4ccc(OCCCn5cnc6c(N)ncnc65)cc4CC[C@H]3[C@@H]1CCC2=O | 3.00 |  |  |  | ID30 (MCF7 [1]): Not Active |
| COc1ccc2c(c1[N+](=O)[O-])CC[C@@H]1[C@@H]2CC[C@]2(C)C(=O)CC[C@@H]12 |  |  |  |  | ID30 (MCF7 [2]): >10 µM; pIC50 (MCF7 [2]): < 5.00 |
| C[C@]12CC[C@@H]3c4ccc(OCCCn5cnc6c(N)ncnc65)c([N+](=O)[O-])c4CC[C@H]3[C@@H]1CCC2=O | 3.46 |  |  |  | ID30 (MCF7 [1]): Not Active |
| O=c1[nH]cc(F)c(=O)[nH]1 [FLUOROURACIL] |  |  |  |  | ID30 (MCF7 [2]): 0.2 µM; pIC50 (MCF7 [2]): 6.52 |
| C[C@]12CC[C@@H]3c4ccc(OCCCOC[C@H]5OC(n6cnc7c(N)ncnc76)[C@H](O)[C@@H]5O)c([N+](=O)[O-])c4CC[C@H]3[C@@H]1CCC2=O (stereo not given in full) | 4.08 | 3.6 | 4.82 | 5.19 |  |
| C[C@]12CC[C@@H]3c4ccc(OP(=O)(O)OP(=O)(O)OC[C@H]5O[C@@H](n6c(Br)nc7c(N)ncnc76)[C@H](O)[C@@H]5OP(=O)(O)O)cc4CC[C@H]3[C@@H]1CCC2=O | 6.60 |  |  |  |  |
| C[C@]12CC[C@@H]3c4ccc(OCCn5cnc6c(N)ncnc65)c([N+](=O)[O-])c4CC[C@H]3[C@@H]1CCC2=O | 3.00 | 7.8 | 4.52 | 5.00 |  |
| C[C@]12CC[C@@H]3c4ccc(OCCCCn5cnc6c(N)ncnc65)c([N+](=O)[O-])c4CC[C@H]3[C@@H]1CCC2=O | 3.85 | 2.1 |  | 5.40 | ID50 (P388 [6]): 5 µM |
| C[C@]12CC[C@@H]3c4ccc(OCCOC[C@H]5OC(n6cnc7c(N)ncnc76)[C@H](O)[C@@H]5O)c([N+](=O)[O-])c4CC[C@H]3[C@@H]1CCC2=O (stereo not given in full) | 4.49 | 11 | 4.15 | < 5.00 |  |
